High-throughput results as filed in PubChem BioAssay.
CHO parental Ca: signal in parental CHO cells, OX1R antagonist counter-screen. 0.63% of 330,000 active. parental CHO-K1, ATP-induced calcium, Fluo-8 fluorescence. AID 463079. inhibition, % at 5.6 µM;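 active means inhibition above that plate's mean sample inhibition plus 3 SD, cut at about 26% in these data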
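Material – parental CHO cells · Reagent – ATP stimulus · Compound – single nominal dose of 5.6 µM per compound · Detection – Fluo-8 fluorescence · Read-out basis – percent inhibition of calcium signal · Controls – ATP-challenged DMSO wells low, unchallenged DMSO wells high · Repeats – no replicates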
CHO-K1 Ca PAM: counter-screen for M1 PAMs: effect in parental CHO-K1 cells; AID 602247; activation, % at 3 µM; 0.02% of 360,000 active; ATP EC20, Fluo-8 calcium fluorescence; 0% at ATP EC20, 100% at ATP max;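 active means activation above the run cutoff, the mean activation of all test compounds plus 3 SD, cut at about 40% in these data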;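 further: peak over basal fluorescence ratio in a 140 s read after ATP addition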
CHO-K1 Ca ag: M1 agonist counterscreen hit in parental CHO-K1 cells | 0.48% of 360,000 active | Fluo-8 calcium fluorescence; scaled to maximal ATP response, vehicle zero | AID 602248 | activation, % at 3 µM; in the data active means activation above about 15%;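 further: untransfected CHO-K1 host cells lacking M1 receptor as counterscreen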
OX1R antag-1: human HCRTR1 antagonism. CHO/OX1R cells, Fluo-8 calcium fluorescence, orexin A. 0.43% of 330,000 active. inhibition, % at 5 µM. O43613;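 active means inhibition above its plate's threshold, mean inhibition of all tested compounds on the plate plus 3 SD, cut at about 37% in these data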
Target sequence (O43613 whole entry, looked up): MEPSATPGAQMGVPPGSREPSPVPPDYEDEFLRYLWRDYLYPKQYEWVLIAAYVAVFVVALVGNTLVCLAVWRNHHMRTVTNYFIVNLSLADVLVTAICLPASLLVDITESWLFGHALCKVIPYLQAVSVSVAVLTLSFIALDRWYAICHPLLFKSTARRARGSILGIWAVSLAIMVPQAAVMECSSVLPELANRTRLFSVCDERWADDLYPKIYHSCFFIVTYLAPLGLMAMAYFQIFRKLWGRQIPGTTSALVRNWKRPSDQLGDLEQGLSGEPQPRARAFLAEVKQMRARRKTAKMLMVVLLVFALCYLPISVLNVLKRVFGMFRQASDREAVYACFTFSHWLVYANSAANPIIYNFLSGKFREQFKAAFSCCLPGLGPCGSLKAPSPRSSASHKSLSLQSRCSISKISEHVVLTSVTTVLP
OX1R antag-2: antagonists of human orexin 1 receptor (OX1R); 1.8% of 330,000 active; inhibition, % at 6.6 µM; OX1R-expressing cells, FRET antagonist read-out; AID 485270; O43613; in the data active means inhibition mostly above about 38%, no sharp cut-off; inactive means mostly below about 40%
CHO-K1 Ca antag: counter-screen for M1 antagonists: effect in parental CHO-K1 cells | ATP-induced calcium, Fluo-8 fluorescence | inhibition, % at 3 µM | 0.6% of 360,000 active;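 active means inhibition above a per-plate cutoff, the plate's mean sample inhibition plus 3 SD, cut at about 24% in these data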
Each line names hits and unclear results; the compound was inactive in the other large screens. An excerpt weighted towards active compounds, which were near 2.9% of everything screened.

O=C(N/N=C1\CCS(=O)(=O)c2ccc(F)cc21)c1ccc(O)cc1	none
COc1ccccc1Nc1ncnc2c1c(C)c(C)n2CCO	none (no result: CHO parental Ca, OX1R antag-1, OX1R antag-2)
O=C(Nc1cccc2c1CCCC2)c1cc(C2CCCCN2S(=O)(=O)c2cccs2)on1 (stereo not drawn)	none (no result: CHO parental Ca, OX1R antag-1, OX1R antag-2)
O=C(c1cc2sccc2n1Cc1ccc(F)cc1)N1CCN(c2nc3ccccc3s2)CC1	CHO parental Ca 37
O=C(CSc1nnc(-c2ccccc2Cl)n1Cc1ccco1)Nc1ccc2c(c1)OCCO2	OX1R antag-2 71.2
O=C(N/N=C/c1ccc([N+](=O)[O-])o1)C1CCCC1	OX1R antag-2 91.2
CCCCCCCCCCCCCCCC[n+]1ccc(/C=N/O)cc1	CHO parental Ca 80, OX1R antag-1 58
CCc1ccc(S(=O)(=O)/N=C2\C=C(Nc3cccc(C(=O)O)c3)C(=O)c3ccccc32)cc1	OX1R antag-2 46
O=[N+]([O-])c1ccc(S(=O)(=O)N2CCN(Cc3c[nH]c4ccccc34)CC2)cc1	OX1R antag-2 49
CN1CCN(C(CNC(=O)C(=O)NC2CCCC2)c2ccc(F)cc2)CC1 (stereo not drawn)	CHO-K1 Ca antag 53
O=C(CCS(=O)(=O)c1cccc2nsnc12)N1CC(=O)N(CCc2ccccc2)C(=O)C1	OX1R antag-2 53
Nc1ccc2c3c(cccc13)C(=O)N(c1ccccc1)C2=O	CHO-K1 Ca ag 50, CHO-K1 Ca antag 26 (no result: CHO parental Ca, OX1R antag-1, OX1R antag-2)
CCS(=O)(=O)c1nc(S(=O)(=O)c2ccc(Cl)cc2)c(N2CCN(C)CC2)s1	none
O=C(Nn1c(C2CCCCC2)nc2ccccc2c1=O)c1ccc(Cl)c([N+](=O)[O-])c1	OX1R antag-2 53
O=S(=O)(c1cccs1)N1CCN(CC(O)COc2cc(Cl)ccc2Cl)CC1 (stereo not drawn)	CHO parental Ca 69, OX1R antag-1 74, OX1R antag-2 75
CCN(c1ccccc1)S(=O)(=O)c1ccc(Cl)c(NC(=O)CN2CCCCCC2)c1	CHO parental Ca 72.9, OX1R antag-2 86.8
N#C/C(=C\c1coc2ccc(O)cc2c1=O)C(=O)Nc1nc2ccccc2s1	CHO parental Ca 64.5, CHO-K1 Ca ag 58.5, OX1R antag-1 81.0, OX1R antag-2 65.1, CHO-K1 Ca antag 40.3
O=C(Cc1c(O)c2ccccc2[nH]c1=O)OC1CCCCC1	CHO-K1 Ca antag 25
O=C(CN1C(=O)c2ccccc2C1=O)NC1CCS(=O)(=O)C1 (stereo not drawn)	none (no result: CHO parental Ca, OX1R antag-1, OX1R antag-2)
COc1ccc(N(CC(=O)N2CCN(c3cc(C)ccc3C)CC2)S(=O)(=O)c2c(C)noc2C)cc1	none
O=C1c2ccc(Oc3cccc([N+](=O)[O-])c3)cc2C(=O)N1c1ccccn1	none
CCNC(=O)c1ccc(C23CC4CC(CC(C4)C2)C3)o1	CHO-K1 Ca ag 15
O=C(CN1C(=O)c2ccccc2S1(=O)=O)N1CCc2ccccc2C1	CHO-K1 Ca antag 25
CCOCCCNC(=O)C1CCCN(S(=O)(=O)c2cccc3nsnc23)C1 (stereo not drawn)	none
COCCN1CCn2c(nc3cc([N+](=O)[O-])ccc32)C1	OX1R antag-2 40.1
CCSc1oc(-c2ccccc2)nc1S(=O)(=O)c1ccccc1	none
O=C(OCC(=O)N1CCOCC1)c1cc(=O)[nH]c2ccccc12	OX1R antag-2 35
COc1ccc(C(=O)NCC(c2cccs2)N2CCc3ccccc32)cc1OC (stereo not drawn)	CHO-K1 Ca antag 23.9
c1ccc(-c2csc(-n3cnnn3)n2)cc1	CHO-K1 Ca antag 30
CC(C)N(C(=O)CN1CCC(c2nc3ccccc3[nH]2)CC1)C(C)C	none
COc1ccc(C(=O)NC2CCN(CC(=O)Nc3c(C)cccc3C)CC2)cc1OC	none
CCN1CCc2c(sc(NC(=O)Cc3ccccc3)c2C(N)=O)C1	none
O=C1c2cccc3cccc(c23)C(=O)N1c1nncs1	OX1R antag-2 75
COc1cc(NC(=O)c2ccccc2)c(OC)cc1NC(=O)CN1CCOCC1	none
Cc1ccc(NC(=O)c2ccccc2NS(=O)(=O)c2ccc(F)cc2)cc1S(=O)(=O)N1CCCCC1	CHO-K1 Ca antag 26
CNC(=S)N/N=C/c1c(Cl)cccc1Cl	none
Cc1ccc(CC(=O)Nc2ccccc2-c2ccccc2)cc1C	CHO-K1 Ca antag 25
CC1(C)Cc2c(sc(NC(=O)COc3cccc4ccccc34)c2C#N)C(C)(C)N1	CHO parental Ca 82
CC(=O)NS(=O)(=O)c1ccc(NC(=O)c2cccc(OCc3c(C)noc3C)c2)cc1	none
CC(=O)Nc1ccc(S(=O)(=O)N(C)CC(=O)OCC(=O)NCc2ccco2)cc1	none
COc1ccc(C(=O)C2CCCN(C(=O)c3cccc(Cl)c3F)C2)cc1OC (stereo not drawn)	none
CCOc1ccc(NC(=O)c2ccc(NC(=O)c3ccccc3Br)cc2)cc1	CHO-K1 Ca antag 30 (no result: CHO parental Ca, OX1R antag-1, OX1R antag-2)
COc1ccccc1Cc1c(C2CCCCC2)nc2ccc(Cl)cn12	none (no result: CHO parental Ca, OX1R antag-1, OX1R antag-2)
Cc1nc(C)n(CC(C)C(=O)N2CCN(S(=O)(=O)c3ccccc3)CC2)n1 (stereo not drawn)	none
Cc1ccc(CS(=O)(=O)Cc2ccc(C(=O)NC3CCCCCC3)o2)cc1	none
COc1ccccc1N1CCN(C(=O)C2CCCN(S(=O)(=O)c3ccc4c(c3)CCCN4C(C)=O)C2)CC1 (stereo not drawn)	none
O=C(O)c1ccc(NS(=O)(=O)c2ccc3c(c2)C(=O)c2ccccc2C3=O)cc1	CHO-K1 Ca antag 25
O=C(NNC(=S)NC(=O)c1ccco1)c1ccc(F)cc1	CHO-K1 Ca ag 24
O=C(COC(=O)COc1ccccc1)NCc1ccccc1	CHO-K1 Ca ag 18.9
O=C(N/N=C/c1cccc2ccccc12)C(=O)N1CCCC1	none
CCC(=O)c1ccc(N2CCN(C(=O)c3cccs3)CC2)c(F)c1	CHO-K1 Ca antag 25.5
COC(=O)c1cc(S(=O)(=O)N2CCN(c3cccc(OC)c3)CC2)cn1C	none
COc1ccc(S(=O)(=O)N2CCCCC2)cc1NC(=O)CCNC(=O)c1ccc(Br)cc1	none
O=C(CCCN1C(=O)/C(=C/c2ccc(F)cc2)SC1=S)NC1CCS(=O)(=O)C1 (stereo not drawn)	CHO parental Ca 82
Cc1cnc(CN(C)Cc2c(C(=O)N3CCc4ccccc4C3)nc3ccc(Cl)cn23)[nH]1	none
COc1cccc(CN2CCN(Cc3cc4ccccc4[nH]3)CC2CCO)c1 (stereo not drawn)	none
Nc1cc(=O)n(Cc2ccco2)c(=S)[nH]1	none (no result: CHO parental Ca, OX1R antag-1, OX1R antag-2)
COc1cccc(-c2ccc3nnc(SCC(=O)N4CCOCC4)n3n2)c1	OX1R antag-2 51.5
COc1ccc(-c2cnnc(N/N=C/c3ccc(O)c(OC)c3)n2)cc1	CHO-K1 Ca antag 35
CCCC1NC(=O)c2cc3ccccc3cc2-n2c1nc1cc(F)ccc1c2=O (stereo not drawn)	none (no result: CHO parental Ca, OX1R antag-1, OX1R antag-2)
O=C1c2ccccc2C(=O)c2c1ncn2-c1ccccc1	OX1R antag-2 64
CC(CCc1ccccc1)NC(=O)CNc1cccc([N+](=O)[O-])c1 (stereo not drawn)	CHO-K1 Ca ag 15.1
C#CCOCCOCCOCCNc1nc(N2CCN(C(=O)Cn3cc(CCCCN)nn3)CC2)nc(N2CCN(C(=O)Cn3cc(CCCN=C(N)N)nn3)CC2)n1	none
